According to ChEMBL document CHEMBL4350999, “Enhanced tumor retention of NTSR1-targeted agents by employing a hydrophilic cysteine cathepsin inhibitor” (Eur J Med Chem, 2019):
Calls of active or inactive are those of the source. The calls are words filed in the database; no cut-off is given here.

Assays:
[1] = Drug uptake in blood of SCID mouse xenografted with human HT-29 cells pretreated for 1 hr with colchicine at 1 mg/kg, ip followed by 177Lu labelled compound at 0.37 MBq/mouse, iv measured at 24 hrs by gamma counter analysis; assay type: ADME, organism-based; conditions: in vivo
Procedure, shortened: (§1)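 Female SCID mice bearing s.c. flank HT-29 xenografts (5 × 10^6 cells in Matrigel, ~80 mm3). Given 10 μCi (0.37 MBq) 177Lu conjugate i.v. by tail vein; groups sacrificed at 4, 24, 72 h. Tissues weighed and gamma-counted as %ID/g, excretion as %ID; n = 5, mean ± SD. Blocking arms: colchicine 1 mg/kg i.p. beforehand, or D-lysine 40 mg/kg co-injected.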

[2] = target: T1, Procathepsin L (Homo sapiens, UniProt P07711); experiment: Binding affinity to cathepsin L in human HT-29 cells assessed as intracellular adduct formation at 0.74 MBq incubated for 4 hrs and measured after 24 hrs in presence of DOTA-beta-ala-[N-alpha-Me8, Dmt11, Tle12] NT6-13 using 177Lu labelled compound by SDS-PAGE analysis; assay type: cell-based; parameters: dose or concentration left out as unconfirmed
Procedure, shortened: (§2)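 HT-29 cells (1 × 10^6/well) incubated 4 h at 37 °C with 177Lu conjugate (20 μCi, 0.74 MBq) in 1 mL medium, with or without E-64 (10 μM) or NTSR1 peptide N1 (20 μM). Cells washed and refed; at set times cells pooled, RIPA-lysed with protease inhibitor. Lysates heated 85 °C 2 min, run on 16% tris-glycine SDS-PAGE, and phosphor autoradiography taken after 72 h exposure.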
Target sequence in this assay (P07711 114-333 limits assumed): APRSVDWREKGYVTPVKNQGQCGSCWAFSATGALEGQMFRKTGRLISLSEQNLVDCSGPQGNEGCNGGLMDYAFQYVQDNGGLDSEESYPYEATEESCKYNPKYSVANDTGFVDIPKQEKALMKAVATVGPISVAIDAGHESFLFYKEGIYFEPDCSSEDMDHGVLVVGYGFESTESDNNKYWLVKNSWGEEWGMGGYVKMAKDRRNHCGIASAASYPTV

[3] = Drug uptake in heart of SCID mouse xenografted with human HT-29 cells pretreated for 1 hr with colchicine at 1 mg/kg, ip followed by 177Lu labelled compound at 0.37 MBq/mouse, iv measured at 24 hrs by gamma counter analysis; assay type: ADME, organism-based; conditions: in vivo
Procedure, shortened: (§3)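 HT-29 flank xenografts in female SCID mice (5 × 10^6 cells in Matrigel, about 80 mm3). Colchicine 1 mg/kg was given i.p. before a tail-vein injection of 10 μCi (0.37 MBq) of purified 177Lu-conjugate. Tissues were taken at 24 h, weighed and gamma-counted as %ID/g; mean ± SD, n = 5.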

[4] = Drug uptake in pancreas of SCID mouse xenografted with human HT-29 cells pretreated for 1 hr with colchicine at 1 mg/kg, ip followed by 177Lu labelled compound at 0.37 MBq/mouse, iv measured at 24 hrs by gamma counter analysis; assay type: ADME, organism-based; conditions: in vivo; procedure, shortened: as §3
[5] = Drug uptake in stomach of SCID mouse xenografted with human HT-29 cells pretreated for 1 hr with colchicine at 1 mg/kg, ip followed by 177Lu labelled compound at 0.37 MBq/mouse, iv measured at 24 hrs by gamma counter analysis; assay type: ADME, organism-based; conditions: in vivo
Procedure, shortened: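 HT-29 xenograft SCID mice pretreated with colchicine 1 mg/kg i.p., then given 177Lu conjugate i.v. at 10 μCi (0.37 MBq)/mouse. Tissues excised at 24 h, weighed and gamma counted for %ID/g (n = 5, mean ± SD).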

[6] = Drug uptake in muscle of SCID mouse xenografted with human HT-29 cells pretreated for 1 hr with colchicine at 1 mg/kg, ip followed by 177Lu labelled compound at 0.37 MBq/mouse, iv measured at 24 hrs by gamma counter analysis; assay type: ADME, organism-based, Muscle tissue; conditions: in vivo; procedure, shortened: as §3
[7] = Drug uptake in stomach of SCID mouse xenografted with human HT-29 cells using 177Lu labelled compound at 0.37 MBq/mouse, iv co-treated with D-lysine at 40 mg/kg measured at 24 hrs by gamma counter analysis; assay type: ADME, organism-based; conditions: in vivo
Procedure, shortened: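 HT-29 s.c. xenografts in female SCID mice. 177Lu conjugate given i.v. by tail vein at 10 μCi (0.37 MBq)/mouse, co-injected with D-lysine 40 mg/kg. Tissues were taken at 24 h, weighed and gamma counted. Uptake expressed as %ID/g (n = 5, mean ± SD); tumor-to-tissue ratios derived from these values.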

[8] = Drug uptake in small intestine of SCID mouse xenografted with human HT-29 cells using 177Lu labelled compound at 0.37 MBq/mouse, iv co-treated with D-lysine at 40 mg/kg measured at 24 hrs by gamma counter analysis; assay type: ADME, organism-based; conditions: in vivo
[9] = Drug uptake in SCID mouse xenografted with human HT-29 cells assessed as tumour retention using 177Lu labelled compound at 0.37 MBq/mouse, iv co-treated with D-lysine at 40 mg/kg measured at 24 hrs by gamma counter analysis; assay type: ADME, organism-based; conditions: in vivo; procedure, shortened: as §1
[10] = Drug excretion in SCID mouse xenografted with human HT-29 cells using 177Lu labelled compound at 0.37 MBq/mouse, iv co-treated with D-lysine at 40 mg/kg measured at 24 hrs by gamma counter analysis; assay type: ADME, organism-based; conditions: in vivo; procedure, shortened: as §1
[11] = target: T1, Procathepsin L; experiment: Inhibition of human liver cathepsin L assessed as inhibition constant using Z-Phe-Arg-AMC as substrate measured every 5 mins for 1 hr by fluorescence assay
Procedure, shortened: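 Human liver cathepsin L in acetate buffer pH 5.5 (340 mM sodium acetate, 60 mM acetic acid, 1 mM EDTA, 3 mM DTT). Biological triplicate.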
Target sequence in this assay (P07711 whole entry): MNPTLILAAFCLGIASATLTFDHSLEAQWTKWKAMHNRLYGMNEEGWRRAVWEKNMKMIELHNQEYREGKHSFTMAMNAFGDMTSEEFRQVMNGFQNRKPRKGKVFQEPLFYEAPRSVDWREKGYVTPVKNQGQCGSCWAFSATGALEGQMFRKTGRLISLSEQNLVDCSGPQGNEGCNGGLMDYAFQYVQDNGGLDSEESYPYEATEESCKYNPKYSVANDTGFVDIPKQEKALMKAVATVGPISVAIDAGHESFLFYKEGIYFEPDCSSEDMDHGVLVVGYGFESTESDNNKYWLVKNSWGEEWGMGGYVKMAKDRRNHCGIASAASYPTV

[12] = target: T2, Cathepsin B (Homo sapiens, UniProt P07858); experiment: Binding affinity to cathepsin B in human HT-29 cells assessed as intracellular adduct formation at 0.74 MBq incubated for 4 hrs in presence of E-64 using 177Lu labelled compound by SDS-PAGE analysis; assay type: cell-based; parameters: dose or concentration left out as unconfirmed; procedure, shortened: as §2
[13] = Drug retention in liver of mouse xenografted with human HT-29 cells assessed as tissue-conjugate adduct formation at 29.6 MBq co-treated with D-lysine at 40 mg/kg measured after 72 hrs using 177Lu labelled compound by SDS-PAGE analysis; assay type: ADME, organism-based; conditions: in vivo
[14] = Drug retention in human HT-29 cells assessed as increase in mean fluorescence intensity at 5 uM incubated for 2 hrs and measured at 24 hrs using natEu labelled compound by lysotracker green staining based confocal microscopic analysis; assay type: ADME, cell-based; conditions: ht-29, 2 h
Procedure, shortened: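 HT-29 cells (1.25 × 10^5/well) loaded with natEu conjugate (5 μM), washed, then chased in fresh medium up to 24 h. Lysotracker Green (100 nM) applied 2 h before each read; cells fixed and imaged confocally at 405/488 nm. Per-cell mean fluorescence and Lysotracker co-localization quantified.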

[15] = target: T2, Cathepsin B; experiment: Binding affinity to human liver cathepsin B assessed as protein-conjugate adduct formation at 0.74 MBq incubated for 30 mins in presence of DOTA-beta-ala-[N-alpha-Me8, Dmt11, Tle12] NT6-13 using 177Lu labelled compound by SDS-PAGE analysis; conditions: 0.74 M
Procedure, shortened: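 Purified human liver CatB or CatL (3 nM) in 50 mM sodium acetate/1 mM EDTA pH 5.0 incubated 30 min with 177Lu conjugate (500,000 cpm) in Tris/MgCl2/DTT buffer pH 5.5, alone or with E-64 (10 μM) or N1 (20 μM). Mixtures heated 85 °C 2 min, run on 16% tris-glycine gel at 110 V for 90 min, and read by phosphor autoradiography.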

[16] = Drug retention in tumor lysates of mouse xenografted with human HT-29 cells assessed as macromolecule associated radioactivity at 29.6 MBq co-treated with D-lysine measured after 72 hrs using 177Lu labelled compound by gamma counter analysis relative to control; assay type: ADME, tissue-based, Neoplasm; conditions: in vivo

Drug uptake [1]: 0.06 % ID/g | Activity [2]: inactive | Drug uptake [3]: 0.2 % ID/g | Drug uptake [4]: 0.7 % ID/g | Drug uptake [5]: 0.29 % ID/g | Drug uptake [6]: 0.06 % ID/g | Drug uptake [7]: 0.21 % ID/g | Drug uptake [8]: 1.47 % ID/g | Drug uptake [9]: 6 % ID/g | Drug excretion [10]: 83 %ID | Ki [11]: 76 nM | Activity [12]: Active | Drug uptake [13]: Not Active | Drug uptake [14]: Active | Activity [15]: Active | Drug uptake [16]: 80%
SMILES: Cc1cc(O)cc(C)c1C[C@H](NC(=O)[C@@H]1CCCN1C(=O)[C@H](CCCNC(=N)N)NC(=O)[C@H](CCCNC(=N)N)N(C)C(=O)[C@@H]1CCCN1C(=O)[C@H](CCCCN)NC(=O)[C@@H](CO)NC(=O)[C@@H](CO)NC(=O)[C@@H](CO)NC(=O)[C@H](Cc1cn(CCNC(=O)[C@H](CCCNC(=N)N)NC(=O)[C@H](CC(C)C)NC(=O)C2OC2C(=O)O)nn1)NC(=O)CN1CCN(CC(=O)O)CCN(CC(=O)O)CCN(CC(=O)O)CC1)C(=O)N[C@H](C(=O)N[C@@H](CC(C)C)C(=O)O)C(C)(C)C (stereo partly specified)
